Data taken from ChEMBL document CHEMBL4265907, “Design, synthesis and pharmacological evaluation of N4,N6-disubstituted pyrimidine-4,6-diamine derivatives as potent EGFR inhibitors in non-small cell lung cancer” (Eur J Med Chem, 2018).

What was measured:
[1] = molecular target: Vascular endothelial growth factor receptor 1 (Homo sapiens) (UniProt P17948); test: Inhibition of recombinant human GST-tagged FLT1 cytoplasmic domain (781 to 1338 residues) expressed in baculovirus expression system at 1 uM using FAM-labeled peptide as substrate after 10 mins by mobility shift assay relative to control
Procedure, shortened: (§1)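 Caliper mobility-shift kinase assay. Kinase in kinase base buffer was preincubated with compound for 10 min at room temperature. FAM-labelled peptide and ATP at Km were then added, and the reaction ran at 28 °C until quenched with buffer. Screening concentration was 1 µM. Percent inhibition = (max − conversion)/(max − min) × 100, with DMSO as max and a low control as min.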

[2] = molecular target: Serine/threonine-protein kinase B-raf (Homo sapiens) (UniProt P15056); test: Inhibition of recombinant human GST-tagged full length BRAF expressed in baculovirus expression system at 1 uM using FAM-labeled peptide as substrate after 10 mins by mobility shift assay relative to control; procedure, shortened: as §1
[3] = molecular target: Vascular endothelial growth factor receptor 2 (Homo sapiens) (UniProt P35968); test: Inhibition of N-terminal GST-tagged human KDR cytoplasmic domain (790 to 1356 residues) expressed in baculovirus expression system at […] using FAM-labeled peptide as substrate after 10 mins by mobility shift assay relative to control; procedure, shortened: as §1
Chain of Vascular endothelial growth factor receptor 2 (Homo sapiens) (P35968 whole entry, the tested form may be a part): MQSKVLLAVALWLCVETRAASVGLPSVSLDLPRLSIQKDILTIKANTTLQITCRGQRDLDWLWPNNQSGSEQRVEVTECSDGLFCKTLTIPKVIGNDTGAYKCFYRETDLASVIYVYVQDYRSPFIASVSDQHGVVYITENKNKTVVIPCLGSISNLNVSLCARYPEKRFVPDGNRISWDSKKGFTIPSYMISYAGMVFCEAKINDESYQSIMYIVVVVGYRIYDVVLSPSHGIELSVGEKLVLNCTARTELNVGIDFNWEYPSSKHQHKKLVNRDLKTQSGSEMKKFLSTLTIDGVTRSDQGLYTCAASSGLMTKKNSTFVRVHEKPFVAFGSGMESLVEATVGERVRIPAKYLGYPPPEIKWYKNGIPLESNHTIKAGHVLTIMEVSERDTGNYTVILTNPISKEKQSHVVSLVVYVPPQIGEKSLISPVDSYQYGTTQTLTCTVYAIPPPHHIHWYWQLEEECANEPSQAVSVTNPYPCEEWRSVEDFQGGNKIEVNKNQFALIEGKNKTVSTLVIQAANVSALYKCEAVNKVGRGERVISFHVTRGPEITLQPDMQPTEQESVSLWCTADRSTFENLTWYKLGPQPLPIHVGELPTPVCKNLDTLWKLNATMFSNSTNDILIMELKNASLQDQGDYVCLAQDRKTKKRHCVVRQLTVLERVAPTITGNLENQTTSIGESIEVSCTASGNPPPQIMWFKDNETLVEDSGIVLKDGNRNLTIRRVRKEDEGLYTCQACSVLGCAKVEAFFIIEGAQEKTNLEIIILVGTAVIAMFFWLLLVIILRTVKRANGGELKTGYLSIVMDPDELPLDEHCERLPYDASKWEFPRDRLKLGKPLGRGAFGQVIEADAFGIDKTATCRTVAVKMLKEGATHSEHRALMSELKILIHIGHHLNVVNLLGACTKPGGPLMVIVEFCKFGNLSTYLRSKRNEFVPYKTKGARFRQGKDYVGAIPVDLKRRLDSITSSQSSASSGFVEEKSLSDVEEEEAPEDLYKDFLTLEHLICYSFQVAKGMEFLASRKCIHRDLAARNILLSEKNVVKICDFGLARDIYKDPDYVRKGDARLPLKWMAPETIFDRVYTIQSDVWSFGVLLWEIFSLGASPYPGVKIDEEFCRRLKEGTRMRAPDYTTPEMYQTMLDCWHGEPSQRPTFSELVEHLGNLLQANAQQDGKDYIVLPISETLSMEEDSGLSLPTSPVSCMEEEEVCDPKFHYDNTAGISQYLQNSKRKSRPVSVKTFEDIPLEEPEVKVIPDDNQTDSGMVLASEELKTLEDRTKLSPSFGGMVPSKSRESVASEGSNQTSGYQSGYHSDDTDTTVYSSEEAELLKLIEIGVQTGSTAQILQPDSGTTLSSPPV

[4] = molecular target: Proto-oncogene tyrosine-protein kinase receptor Ret (Homo sapiens) (UniProt P07949); test: Inhibition of N-terminal GST-tagged human RET cytoplasmic domain (658 to 1114 residues) expressed in baculovirus expression system at 1 uM using FAM-labeled peptide as substrate after 10 mins by mobility shift assay relative to control; procedure, shortened: as §1
Chain of Proto-oncogene tyrosine-protein kinase receptor Ret (Homo sapiens) (P07949 whole entry, the tested form may be a part): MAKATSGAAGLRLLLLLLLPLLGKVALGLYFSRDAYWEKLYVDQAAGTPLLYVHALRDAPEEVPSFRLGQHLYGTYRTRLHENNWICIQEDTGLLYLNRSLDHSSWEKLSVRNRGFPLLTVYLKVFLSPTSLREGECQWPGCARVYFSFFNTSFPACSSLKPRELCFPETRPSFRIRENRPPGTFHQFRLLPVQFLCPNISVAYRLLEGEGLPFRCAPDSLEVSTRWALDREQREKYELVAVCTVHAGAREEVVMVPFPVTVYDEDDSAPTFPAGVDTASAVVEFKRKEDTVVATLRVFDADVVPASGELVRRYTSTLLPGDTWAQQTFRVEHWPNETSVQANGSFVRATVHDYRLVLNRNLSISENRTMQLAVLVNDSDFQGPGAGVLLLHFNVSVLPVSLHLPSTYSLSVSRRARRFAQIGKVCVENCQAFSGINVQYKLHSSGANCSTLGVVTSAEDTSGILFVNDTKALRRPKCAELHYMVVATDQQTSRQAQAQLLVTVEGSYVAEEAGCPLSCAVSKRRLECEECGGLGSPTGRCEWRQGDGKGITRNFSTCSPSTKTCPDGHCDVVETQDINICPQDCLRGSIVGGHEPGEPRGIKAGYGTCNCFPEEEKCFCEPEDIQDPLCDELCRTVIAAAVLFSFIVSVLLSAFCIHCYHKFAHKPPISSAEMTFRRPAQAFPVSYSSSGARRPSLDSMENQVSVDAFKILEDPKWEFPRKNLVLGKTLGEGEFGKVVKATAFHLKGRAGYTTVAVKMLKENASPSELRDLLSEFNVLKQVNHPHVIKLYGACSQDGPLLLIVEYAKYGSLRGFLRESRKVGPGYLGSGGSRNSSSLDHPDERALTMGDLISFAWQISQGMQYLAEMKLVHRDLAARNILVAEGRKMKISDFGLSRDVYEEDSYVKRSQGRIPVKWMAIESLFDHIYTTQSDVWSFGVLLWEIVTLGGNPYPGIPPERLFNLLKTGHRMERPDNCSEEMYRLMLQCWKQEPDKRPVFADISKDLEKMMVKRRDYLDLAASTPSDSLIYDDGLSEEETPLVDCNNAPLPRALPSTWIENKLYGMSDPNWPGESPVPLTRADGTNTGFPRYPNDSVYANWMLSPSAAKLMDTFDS

[5] = molecular target: Fibroblast growth factor receptor 1 (Homo sapiens) (UniProt P11362); test: Inhibition of N-terminal GST-tagged human FGFR1 cytoplasmic domain (398 to 822 residues) expressed in baculovirus expression system at 1 uM using FAM-labeled peptide as substrate after 10 mins by mobility shift assay relative to control; procedure, shortened: as §1
[6] = molecular target: Serine/threonine-protein kinase PAK 2 (Homo sapiens) (UniProt Q13177); test: Inhibition of human N-terminal GST-tagged full length PAK2 (1 to 524 residues) expressed in baculovirus expression system at 1 uM using FAM-labeled peptide as substrate after 10 mins by mobility shift assay relative to control; procedure, shortened: as §1
[7] = molecular target: Insulin-like growth factor 1 receptor (Homo sapiens) (UniProt P08069); test: Inhibition of human His-tagged IGF1R cytoplasmic domain (960 to 1397 residues) expressed in baculovirus expression system at 1 uM using FAM-labeled peptide as substrate after 10 mins by mobility shift assay relative to control; procedure, shortened: as §1
Chain of Insulin-like growth factor 1 receptor (Homo sapiens) (P08069 31-736 limits assumed): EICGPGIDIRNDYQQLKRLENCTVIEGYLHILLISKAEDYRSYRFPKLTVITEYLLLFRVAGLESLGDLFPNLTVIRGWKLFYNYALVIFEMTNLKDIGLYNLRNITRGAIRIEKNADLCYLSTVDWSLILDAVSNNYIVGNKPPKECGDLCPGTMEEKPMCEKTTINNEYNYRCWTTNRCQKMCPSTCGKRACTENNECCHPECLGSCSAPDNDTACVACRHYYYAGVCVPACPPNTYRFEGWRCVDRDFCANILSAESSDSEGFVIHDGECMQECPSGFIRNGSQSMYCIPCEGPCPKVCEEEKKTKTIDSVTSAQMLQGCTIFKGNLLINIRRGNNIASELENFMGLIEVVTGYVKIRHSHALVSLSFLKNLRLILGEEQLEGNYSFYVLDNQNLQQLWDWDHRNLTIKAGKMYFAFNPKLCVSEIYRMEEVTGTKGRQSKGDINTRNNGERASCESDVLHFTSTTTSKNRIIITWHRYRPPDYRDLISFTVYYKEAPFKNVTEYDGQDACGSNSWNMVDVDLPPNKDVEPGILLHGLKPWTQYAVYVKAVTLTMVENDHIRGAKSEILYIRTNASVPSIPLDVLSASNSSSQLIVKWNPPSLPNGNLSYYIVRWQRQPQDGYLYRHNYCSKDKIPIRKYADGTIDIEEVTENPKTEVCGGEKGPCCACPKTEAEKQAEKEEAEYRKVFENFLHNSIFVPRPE
Chain of Insulin-like growth factor 1 receptor (Homo sapiens) (P08069 741-1367 limits assumed): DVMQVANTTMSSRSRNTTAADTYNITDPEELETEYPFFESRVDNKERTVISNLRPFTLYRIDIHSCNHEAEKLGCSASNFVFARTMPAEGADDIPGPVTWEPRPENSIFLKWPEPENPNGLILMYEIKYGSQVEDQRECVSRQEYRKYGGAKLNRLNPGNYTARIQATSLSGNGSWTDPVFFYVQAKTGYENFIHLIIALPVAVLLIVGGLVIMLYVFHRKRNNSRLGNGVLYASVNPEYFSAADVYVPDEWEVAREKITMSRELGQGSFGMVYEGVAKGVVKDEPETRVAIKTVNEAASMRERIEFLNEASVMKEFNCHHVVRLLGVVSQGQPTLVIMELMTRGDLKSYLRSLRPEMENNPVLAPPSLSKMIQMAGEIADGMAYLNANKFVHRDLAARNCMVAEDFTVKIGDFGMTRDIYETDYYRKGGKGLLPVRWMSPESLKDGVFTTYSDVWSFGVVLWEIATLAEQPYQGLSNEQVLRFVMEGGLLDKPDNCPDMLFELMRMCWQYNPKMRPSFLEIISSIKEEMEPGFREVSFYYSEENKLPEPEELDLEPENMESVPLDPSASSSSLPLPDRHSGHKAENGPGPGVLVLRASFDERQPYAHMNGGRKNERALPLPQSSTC

[8] = molecular target: Platelet-derived growth factor receptor alpha (Homo sapiens) (UniProt P16234); test: Inhibition of recombinant human GST-tagged PDGFRalpha cytoplasmic domain (550 to 1089 residues) expressed in baculovirus expression system at 1 uM using FAM-labeled peptide as substrate after 10 mins by mobility shift assay relative to control; procedure, shortened: as §1
[9] = molecular target: Receptor tyrosine-protein kinase erbB-4 (Homo sapiens) (UniProt Q15303); test: Inhibition of N-terminal GST-tagged human HER4 cytoplasmic domain (676 to 1308 residues) expressed in baculovirus expression system at 1 uM using FAM-labeled peptide as substrate after 10 mins by mobility shift assay relative to control; procedure, shortened: as §1
[10] = molecular target: RAC-alpha serine/threonine-protein kinase (Homo sapiens) (UniProt P31749); test: Inhibition of recombinant human N-terminal His-tagged full length human AKT1 (1 to 480 residues) expressed in baculovirus infected Sf9 insect cells at 1 uM using FAM-labeled peptide as substrate after 10 mins by mobility shift assay relative to control; procedure, shortened: as §1
[11] = molecular target: Platelet-derived growth factor receptor beta (Homo sapiens) (UniProt P09619); test: Inhibition of N-terminal GST-tagged human PDGFRbeta cytoplasmic domain (557 to 1106 residues) expressed in baculovirus expression system at 1 uM using FAM-labeled peptide as substrate after 10 mins by mobility shift assay relative to control; procedure, shortened: as §1
Chain of Platelet-derived growth factor receptor beta (Homo sapiens) (P09619 whole entry, the tested form may be a part): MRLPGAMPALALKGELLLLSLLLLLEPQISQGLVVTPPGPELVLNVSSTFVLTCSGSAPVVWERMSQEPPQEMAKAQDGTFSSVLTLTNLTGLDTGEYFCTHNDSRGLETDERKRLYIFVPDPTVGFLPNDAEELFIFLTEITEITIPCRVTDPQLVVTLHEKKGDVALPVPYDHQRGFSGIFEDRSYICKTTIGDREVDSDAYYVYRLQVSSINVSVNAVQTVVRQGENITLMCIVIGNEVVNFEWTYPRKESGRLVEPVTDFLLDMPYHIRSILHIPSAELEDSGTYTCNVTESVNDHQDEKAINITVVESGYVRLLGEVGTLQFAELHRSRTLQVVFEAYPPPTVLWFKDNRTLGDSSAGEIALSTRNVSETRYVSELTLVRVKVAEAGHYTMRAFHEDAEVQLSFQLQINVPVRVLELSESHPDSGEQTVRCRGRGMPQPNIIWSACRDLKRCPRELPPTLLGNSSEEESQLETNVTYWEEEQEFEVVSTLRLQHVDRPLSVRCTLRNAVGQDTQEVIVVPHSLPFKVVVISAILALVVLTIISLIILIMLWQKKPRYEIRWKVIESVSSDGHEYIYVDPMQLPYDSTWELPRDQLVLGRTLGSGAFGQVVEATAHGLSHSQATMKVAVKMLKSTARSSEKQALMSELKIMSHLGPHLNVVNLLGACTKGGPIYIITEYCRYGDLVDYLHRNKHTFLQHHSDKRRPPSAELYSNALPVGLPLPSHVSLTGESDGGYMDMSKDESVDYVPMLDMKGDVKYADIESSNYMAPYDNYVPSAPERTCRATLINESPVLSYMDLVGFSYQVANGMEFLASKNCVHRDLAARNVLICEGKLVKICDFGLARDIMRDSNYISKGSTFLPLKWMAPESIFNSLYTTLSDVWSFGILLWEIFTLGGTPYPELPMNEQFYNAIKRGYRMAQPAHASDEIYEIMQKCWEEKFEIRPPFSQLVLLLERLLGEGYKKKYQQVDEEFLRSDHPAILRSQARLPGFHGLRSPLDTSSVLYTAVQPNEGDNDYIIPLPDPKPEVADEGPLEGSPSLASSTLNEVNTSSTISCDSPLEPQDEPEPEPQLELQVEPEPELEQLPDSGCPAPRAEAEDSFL

[12] = molecular target: Receptor-type tyrosine-protein kinase FLT3 (Homo sapiens) (UniProt P36888); test: Inhibition of human N-terminal GST-tagged FLT3 cytoplasmic domain (564 to 993 residues) expressed in baculovirus expression system at 1 uM using FAM-labeled peptide as substrate after 10 mins by mobility shift assay relative to control; procedure, shortened: as §1
[13] = molecular target: Tyrosine-protein kinase JAK1 (Homo sapiens) (UniProt P23458); test: Inhibition of human N-terminal GST-tagged JAK1 catalytic domain (850 to 1154 residues) expressed in baculovirus expression system at 1 uM using FAM-labeled peptide as substrate after 10 mins by mobility shift assay relative to control; procedure, shortened: as §1
[14] = molecular target: Receptor tyrosine-protein kinase erbB-2 (Homo sapiens) (UniProt P04626); test: Inhibition of N-terminal His-tagged human HER2 cytoplasmic domain (676 to 1255 residues) expressed in baculovirus expression system at 1 uM using FAM-labeled peptide as substrate after 10 mins by mobility shift assay relative to control; procedure, shortened: as §1
[15] = molecular target: Fibroblast growth factor receptor 2 (Homo sapiens) (UniProt P21802); test: Inhibition of N-terminal GST-tagged human FGFR2 cytoplasmic domain (399 to 821 residues) expressed in baculovirus expression system at 1 uM using FAM-labeled peptide as substrate after 10 mins by mobility shift assay relative to control; procedure, shortened: as §1
[16] = molecular target: T1, Mitogen-activated protein kinase kinase kinase kinase 2 (Homo sapiens) (UniProt Q12851); test: Inhibition of human N-terminal GST-tagged full length MAP4K2 (1 to 820 residues) expressed in baculovirus expression system at 1 uM using FAM-labeled peptide as substrate after 10 mins by mobility shift assay relative to control; procedure, shortened: as §1
T1 sequence (whole entry): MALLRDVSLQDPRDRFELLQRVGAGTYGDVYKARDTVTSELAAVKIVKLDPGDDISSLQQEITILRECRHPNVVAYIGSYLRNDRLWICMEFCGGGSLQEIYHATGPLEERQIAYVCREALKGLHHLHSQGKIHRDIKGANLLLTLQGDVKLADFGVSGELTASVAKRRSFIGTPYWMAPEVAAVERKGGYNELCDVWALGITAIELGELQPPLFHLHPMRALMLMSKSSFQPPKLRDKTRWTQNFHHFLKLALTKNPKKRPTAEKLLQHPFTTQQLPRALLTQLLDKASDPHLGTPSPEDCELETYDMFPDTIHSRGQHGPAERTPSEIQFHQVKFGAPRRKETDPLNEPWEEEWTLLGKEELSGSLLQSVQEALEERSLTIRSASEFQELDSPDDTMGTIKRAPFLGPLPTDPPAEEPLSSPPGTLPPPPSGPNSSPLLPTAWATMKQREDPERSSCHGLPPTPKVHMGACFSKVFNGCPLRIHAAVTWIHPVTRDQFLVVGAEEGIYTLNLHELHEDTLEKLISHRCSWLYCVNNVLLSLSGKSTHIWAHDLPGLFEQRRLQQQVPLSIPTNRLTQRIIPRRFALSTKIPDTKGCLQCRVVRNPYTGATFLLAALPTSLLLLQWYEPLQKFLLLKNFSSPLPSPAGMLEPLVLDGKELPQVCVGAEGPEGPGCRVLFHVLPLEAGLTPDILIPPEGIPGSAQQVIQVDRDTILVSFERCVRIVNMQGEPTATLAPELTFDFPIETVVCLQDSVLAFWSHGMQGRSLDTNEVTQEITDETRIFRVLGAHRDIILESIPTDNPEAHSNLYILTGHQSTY

Compound | inhibition [1] [%] | inhibition [2] [%] | inhibition [3] [%] | inhibition [4] [%] | inhibition [5] [%] | inhibition [6] [%] | inhibition [7] [%] | inhibition [8] [%] | inhibition [9] [%] | inhibition [10] [%] | inhibition [11] [%] | inhibition [12] [%] | inhibition [13] [%] | inhibition [14] [%] | inhibition [15] [%] | inhibition [16] [%]
COc1cccc(Nc2cc(Nc3cc(OC)ccc3OC)ncn2)c1 | 18.1 | 47.5 | 7.3 | 16.3 | 4.8 | 4.7 | 6.3 | 26.9 | 11.3 | -2.1 | 30.4 | 59.1 | -1.4 | -4.2 | 9.8 | 5.4
COc1cccc(Nc2cc(NC(=O)CCCC(=O)O)ncn2)c1 | 11.8 | 11.3 | 10.5 | 7.7 | 24 | 18.9 | 10.1 | 8 | 21.7 | 6.8 | 10.3 | 10.5 | -0.7 | -1.9 | 21.4 | 10.5
COc1ccc(Nc2cc(NC(=O)c3ccccc3)ncn2)cc1 | 2.3 | 16.6 | 12.4 | 2.9 | -1.6 | 13.4 | 5.3 | 21.7 | 71.4 | -3.4 | 29.4 | 6.9 | -0.8 | 55.8 | 8.3 | -3.2
CCOC(=O)c1ccc(Nc2cc(NC(=O)CCCC(=O)O)ncn2)cc1 | 2.9 | 12.7 | -1.4 | 10.4 | 5.6 | 15.7 | 9.2 | 4.7 | 27.1 | 4.7 | 24.2 | 11.5 | -3.1 | 4.9 | 7.2 | 5.5
O=C(O)CCCC(=O)Nc1cc(N2CCOCC2)ncn1 | -9.5 | 16.7 | 14.4 | 8.5 | 5.6 | 9.4 | 4 | 9.2 | 8.3 | -3 | 10 | 16.4 | -2.4 | -1.5 | 5.9 | 3.3
O=C(O)CCCC(=O)Nc1cc(Nc2cccc(Cl)c2)ncn1 | 12.3 | 79.3 | 8.5 | 16.8 | 13.5 | 16.9 | 13.2 | 43 | 88.6 | 0 | 74.1 | 35.5 | -1 | 57.3 | 16.5 | 9.2
